Reference: ChEMBL document CHEMBL4028915, “The Design and Development of a Potent and Selective Novel Diprolyl Derivative That Binds to the N-Domain of Angiotensin-I Converting Enzyme” (J Med Chem, 2018)

Assays:
[1] = Inhibition of human ACE Ndom389 mutant preincubated for 30 mins followed by Z-FHL substrate addition measured after 15 mins by fluorimetric method
Method in brief: (§1)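 Enzyme diluted from frozen stock to 10 nM (Ndom389, line 1) or 5 nM (tACE Δ36NJ, line 2) in 100 mM potassium phosphate pH 8.3, 300 mM NaCl, 10 μM ZnSO4, 1 mg/ml albumin. Compounds (10-fold series 100 μM–1 nM, then 9-point two-fold series) preincubated with enzyme 1:1, 30 min, room temperature. 1 mM Z-FHL added, 40 °C, 15 min. OPA/NaOH derivatisation, HCl quench. Fluorescence ex 360/em 485 nm, triplicate wells. IC50 from activity curves, converted to Ki.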

[2] = Inhibition of human testis ACE delta36NJ mutant preincubated for 30 mins followed by Z-FHL substrate addition measured after 15 mins by fluorimetric method; method in brief: as §1
Homo sapiens = organism: Homo sapiens; test: Selectivity ratio of Ki for human testis ACE delta36NJ mutant to Ki for human ACE Ndom389 mutant
Method in brief: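 Ki for each domain calculated from IC50 values obtained by Z-FHL hydrolysis assay (Ndom389 10 nM, tACE Δ36NJ 5 nM; 30 min room temperature preincubation, 15 min at 40 °C, OPA fluorescence ex 360/em 485 nm, triplicate). Ratio of C-domain Ki to N-domain Ki.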

Row | SMILES | Ki [1] [nM] | Ki [2] [nM] | Ratio Ki (Homo sapiens)
1 | C[C@H](N[C@H](C(=O)O)[C@@H]1CCCN1C(=O)[C@@H](N)CC(=O)O)C(=O)N1CCC[C@H]1C(=O)O | 11.4 | 961 | 83.9
2 | C[C@H](N[C@H](C(=O)O)[C@@H]1CCCN1C(=O)c1ccccc1)C(=O)N1CCC[C@H]1C(=O)O | 4.45 | 0.31 | 0.07
3 | C[C@H](N[C@H](C(=O)O)[C@@H]1CCCN1C(=O)c1ccc(N)cc1)C(=O)N1CCC[C@H]1C(=O)O | 3.37 | 0.22 | 0.07
4 | C[C@H](N[C@H](C(=O)O)[C@@H]1CCCN1C(=O)[C@@H](N)Cc1ccccc1)C(=O)N1CCC[C@H]1C(=O)O | 70.3 | 168 | 2.39
5 | C[C@H](N[C@H](C(=O)O)[C@@H]1CCCN1C(=O)[C@@H](N)CCC(=O)O)C(=O)N1CCC[C@H]1C(=O)O | 9.63 | 17.4 | 1.81
6 | C[C@H](N[C@H](C(=O)O)[C@@H]1CCCN1C(=O)CN)C(=O)N1CCC[C@H]1C(=O)O | 279 | 44.4 | 0.16
7 | C[C@H](N[C@H](C(=O)O)[C@@H]1CCCN1C(=O)c1ccc(C(=O)O)cc1)C(=O)N1CCC[C@H]1C(=O)O | 16.9 | 2.29 | 0.14
